From ChEMBL document CHEMBL5226368, “1H NMR-Based Biochemometric Analysis of Morus alba Extracts toward a Multipotent Herbal Anti-Infective” (J Nat Prod, 2023)
Calls of active or inactive are those of the source.

Columns and labels:
Type in all cases: functional, organism-based
Settings in all cases: dose 1-10 µM
Influenza A virus [1] = assay: Antiviral activity against oseltamivir resistant Influenza A virus A/2588/19 (H3N2) infected in MDCK cells assessed as reduction in plaque number at 1 to 10 uM pre-infected with cell for 1 hrs followed by compound addition and measured after 72 hrs by plaque reduction assay
Procedure, shortened: (§1)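 Confluent MDCK monolayers were inoculated at 37 °C for 1 h with virus suspension, either alone or with serial half-log sample dilutions (1, 3.16, 10), in duplicate. The inoculum was aspirated and replaced with serum-free test medium containing 2 µg/mL trypsin, 0.4% agar and the same sample concentrations. Plaques were counted and IC50 was derived by a four-parameter logistic fit (n = 3).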

Influenza A virus [2] = assay: Antiviral activity against oseltamivir resistant Influenza A virus A/1690/19 (H1N1) infected in MDCK cells assessed as reduction in plaque number at 1 to 10 uM pre-infected with cell for 1 hrs followed by compound addition and measured after 72 hrs by plaque reduction assay; procedure, shortened: as §1
Influenza B virus [3] = assay: Antiviral activity against oseltamivir resistant Influenza B virus B/2791/18 (Victoria) infected in MDCK cells assessed as reduction in plaque number at 1 to 10 uM pre-infected with cell for 1 hrs followed by compound addition and measured after 72 hrs by plaque reduction assay; procedure, shortened: as §1
Influenza A virus [4] = assay: Antiviral activity against oseltamivir resistant Influenza A virus A/1519/19 (H1N1) infected in MDCK cells assessed as reduction in plaque number at 1 to 10 uM pre-infected with cell for 1 hrs followed by compound addition and measured after 72 hrs by plaque reduction assay; procedure, shortened: as §1
Influenza B virus [5] = assay: Antiviral activity against oseltamivir resistant Influenza B virus B/3449/18 (Yamagata) infected in MDCK cells assessed as reduction in plaque number at 1 to 10 uM pre-infected with cell for 1 hrs followed by compound addition and measured after 72 hrs by plaque reduction assay; procedure, shortened: as §1

Measured: Activity

CC(C)=CCCC1=C[C@H](c2c(O)cc3c(c2O)C(=O)C[C@@H](c2ccc(O)cc2O)O3)[C@@H](C(=O)c2ccc(O)cc2O)[C@H](c2ccc(O)cc2O)C1
active: Influenza A virus [1] | Influenza A virus [2] | Influenza B virus [3] | Influenza A virus [4] | Influenza B virus [5]

CC(C)=CC[C@]12Oc3cc(O)c([C@H]4C=C(C)C[C@H](c5ccc(O)cc5O)[C@H]4C(=O)c4ccc(O)cc4O)c(O)c3C(=O)[C@@]1(O)Oc1cc(O)ccc12 [SANGGENON C]
active: Influenza A virus [1] | Influenza A virus [2] | Influenza B virus [3] | Influenza A virus [4] | Influenza B virus [5]
